Columns and labels:
[1] = species on record: Rattus norvegicus; experiment: Hallucinogenic activity in rat; assay type: functional; conditions: for ED50: Rattus norvegicus
Procedure, shortened: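 Rats were trained to discriminate saline from LSD tartrate (186 nmol/kg ip). The read-out was presses on the drug lever. […] At least 59% gave partial substitution.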

[2] = biological target: 5-hydroxytryptamine receptor 2A (Rattus norvegicus) (UniProt P14842); experiment: (§1) Activity at rat 5HT2A receptor assessed as 5-HT-stimulated IP3 accumulation; assay type: functional
5-hydroxytryptamine receptor 2A (Rattus norvegicus), sequence (P14842 whole entry): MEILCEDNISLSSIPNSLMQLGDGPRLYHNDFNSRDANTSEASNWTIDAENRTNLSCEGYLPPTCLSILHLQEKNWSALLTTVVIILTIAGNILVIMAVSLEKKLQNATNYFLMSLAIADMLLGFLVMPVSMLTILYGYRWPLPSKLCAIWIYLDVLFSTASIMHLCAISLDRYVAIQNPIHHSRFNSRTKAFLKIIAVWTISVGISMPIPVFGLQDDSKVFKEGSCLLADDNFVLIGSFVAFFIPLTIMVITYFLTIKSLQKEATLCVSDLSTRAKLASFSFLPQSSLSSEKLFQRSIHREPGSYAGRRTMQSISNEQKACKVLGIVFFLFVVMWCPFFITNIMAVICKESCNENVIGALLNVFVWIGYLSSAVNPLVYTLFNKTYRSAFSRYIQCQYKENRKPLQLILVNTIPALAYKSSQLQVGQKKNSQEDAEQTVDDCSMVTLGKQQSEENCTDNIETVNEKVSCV
Procedure, shortened: (§2)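 Rat 5-HT2A-expressing stable cell line, seeded and assayed at 70% confluence. Cells were labeled 18-20 h with [3H]myoinositol at 1.0 µCi/mL, then pretreated 15 min with 10 µM pargyline/10 mM LiCl. Drug exposure was 30 min at 37 °C under 5% CO2. The assay was stopped with 10 mM formic acid, and [3H]inositol phosphates were isolated on Dowex-1 columns.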

[3] = biological target: T1, 5-hydroxytryptamine receptor 2C (Rattus norvegicus, UniProt P08909); experiment: Displacement of [125I]DOI from rat 5HT2C receptor
T1 sequence (P08909 whole entry): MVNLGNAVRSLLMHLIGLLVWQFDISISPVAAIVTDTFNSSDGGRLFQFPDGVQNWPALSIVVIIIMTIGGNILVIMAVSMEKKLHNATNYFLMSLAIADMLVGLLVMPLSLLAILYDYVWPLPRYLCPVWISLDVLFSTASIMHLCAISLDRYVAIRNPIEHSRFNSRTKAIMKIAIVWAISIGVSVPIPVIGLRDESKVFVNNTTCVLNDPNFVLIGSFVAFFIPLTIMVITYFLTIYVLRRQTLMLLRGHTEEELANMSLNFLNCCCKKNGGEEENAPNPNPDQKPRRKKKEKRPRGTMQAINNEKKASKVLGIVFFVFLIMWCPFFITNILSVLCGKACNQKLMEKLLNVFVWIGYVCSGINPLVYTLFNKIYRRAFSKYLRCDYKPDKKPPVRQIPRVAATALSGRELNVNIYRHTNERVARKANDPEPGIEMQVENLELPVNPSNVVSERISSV
Procedure, shortened: (§3)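 Stably transfected cells expressing rat 5-HT2A or 5-HT2C were serum-starved 5 h and pelleted. Binding used 50 mM Tris, 0.5 mM EDTA, 10 mM MgCl2, pH 7.4, incubated 60 min at 25 °C. Bound was separated by filtration onto PEI-soaked GF/B filters, then scintillation counting. Values came from competition curves.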

[4] = biological target: T2, 5-hydroxytryptamine receptor 2A (Rattus norvegicus, UniProt P14842); experiment: as §1; assay type: functional; procedure, shortened: as §2
T2 sequence (P14842 whole entry): as the sequence (P14842 whole entry) above

[5] = biological target: T2, 5-hydroxytryptamine receptor 2A; experiment: Displacement of [125I]DOI from rat 5HT2A receptor; procedure, shortened: as §3

Row | SMILES | ED50 [1] [µmol/kg] | Activity [2] [%] | ED5 [1] [µmol/kg] | Ki [3] [µM] | EC50 [4] [µM] | Ki [5] [µM]
1 | CCN(CC)C(=O)[C@@H]1C=C2c3cccc4[nH]cc(c34)C[C@H]2N(C)C1 [LYSERGIDE] | 0.037 | 20 | – | – | – | –
2 | COc1cc2c(c(OC)c1OC)CCC2CN (racemic) | – | 83 | 6.6 | 0.06 | 6.1 | 0.13
3 | COc1cc(CCN)cc(OC)c1OC [MESCALINE] | 34 | 86 | – | 0.38 | 11.3 | 0.36
4 | COc1cc2c(c(OC)c1OC)CC[C@H]2CN | – | 88 | – | – | 3.2 | 0.069
5 | COc1cc2c(c(OC)c1OC)CC[C@@H]2CN | – | 59 | – | – | > 50 | 1.12
